From PubChem BioAssay
TPT1 inh = inhibitors of Candida albicans tRNA 2'-phosphotransferase TPT1; recombinant caTPT1, FP RNA substrate dephosphorylation; 300,000 compounds, 0.81% hits; inhibition, % at 5 µM;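 active = inhibition above the mean of all tested compounds plus 3 SD, set per screening campaign, cut at about 24% in these data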;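 note: plate controls were DMSO alone for no effect and ferristatin control at 100 nM for full effect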
Rpn11 inh = inhibitors of human proteasome Rpn11. human 26S proteasome, Ub4-pepOG fluorescence polarization; 20S core pre-blocked with epoxomicin. AID 588493. 360,000 compounds, 0.59% hits. inhibition, % at 20 µM. O00487;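 active = inhibition at 20 µM, scaled to each plate's controls, above about 33%, limit read from the data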
HNF4A DNA FP = change in binding of human HNF4 alpha to DNA. P41235. 360,000 compounds, 0.3% hits. HNF4a-FITC DNA binding, fluorescence polarization, 1 h. AID 1224865. activity change, % at 10 µM; in the data active = activity change above about 30%, passing the limit was not always enough
Target sequence (P41235 whole entry, looked up): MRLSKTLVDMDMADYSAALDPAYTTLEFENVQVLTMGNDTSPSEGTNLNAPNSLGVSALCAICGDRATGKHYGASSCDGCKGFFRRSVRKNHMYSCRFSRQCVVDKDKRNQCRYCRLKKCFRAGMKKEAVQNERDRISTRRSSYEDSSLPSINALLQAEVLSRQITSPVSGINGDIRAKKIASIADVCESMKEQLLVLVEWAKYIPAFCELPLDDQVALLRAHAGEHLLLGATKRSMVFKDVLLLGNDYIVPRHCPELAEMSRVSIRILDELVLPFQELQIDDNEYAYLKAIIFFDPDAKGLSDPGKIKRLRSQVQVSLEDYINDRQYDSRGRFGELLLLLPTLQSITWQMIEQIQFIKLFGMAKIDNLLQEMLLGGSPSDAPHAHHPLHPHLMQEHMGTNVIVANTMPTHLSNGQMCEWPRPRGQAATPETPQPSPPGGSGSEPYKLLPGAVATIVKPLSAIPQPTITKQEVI
IDE act = IDE (human) activation, cell-based; P14735; HEK cells, FAbeta-B cleavage, fluorescence polarization; 0% vehicle, 100% cell-free pure enzyme wells; activation, % at 5.96 µM; 340,000 compounds, 0.073% hits; AID 493087;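 active = activation above the mean of all tested compounds plus 3 SD, set per screening campaign, cut at about 17% in these data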
IDE inh = inhibits human insulin-degrading enzyme in HEK cells; FAbetaB cleavage, fluorescence polarization; 320,000 compounds, 0.41% hits; inhibition, % at 5.59 µM; P14735;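 active = percent inhibition above the average of all tested compounds plus 3 SD, set per screening campaign, cut at about 16% in these data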;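 note: IDE supplied by intact live HEK cells; FP after avidin binding of uncleaved biotin substrate so inhibition keeps polarization high; 0% = DMSO wells and 100% = 60 µM reference IDE inhibitor Ii1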
CSN deneddyl inh = inhibitors of human CSN-mediated cullin deneddylation. inhibition, % at 12.5 µM. Q92905. Purified CSN, SCF-Nedd8-OG deneddylation, fluorescence polarization. 360,000 compounds, 0.38% hits. AID 651999;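 active = pattern-corrected inhibition above about 35%, with an unprinted fluorescence ratio check between 0.5 and 1.5, limit read from the data, passing the limit was not always enough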;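 note: 0% = enzyme with substrate and 100% = substrate without enzyme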
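Assay system: purified human Csn5 enzyme expressed in HEK293T cells; Input: 0.24 nM Csn5 enzyme, final concentration; Reagent: 10 nM SCFSkp2-Nedd8OG; Compound dosing: 12.5 µM single point; Times: reaction 90 min, room temperature; Technique: fluorescence polarization readout.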
* hit, by the source's call; nt = no result shown. Most compounds without a hit are left out; they make up all but 1.7% or so of the library.

SMILES	TPT1 inh	Rpn11 inh	HNF4A DNA FP	IDE act	IDE inh	CSN deneddyl inh
CN(C)c1ccc(C=c2c3ccccc3n3c2cc(-c2ccccc2)[n+]3C)cc1	nt	46*	74*	-12	nt	24
Cc1cc(F)ccc1C(O)c1ncc(-c2ccccc2Cl)[nH]1 (stereo not given)	nt	-4	-1	nt	nt	-3
Nc1[nH]c(C(=O)c2ccccc2)c(-c2cccnc2)c1C(=O)NCCc1ccc(Cl)cc1Cl	nt	nt	1	nt	nt	-2
O=[N+]([O-])c1ccc(Cl)cc1Sc1cccc2cccnc12	0	-2	-2	-2	-1	0
CC[C@@H](C)[C@H](NC(=O)Cc1c(C)c2c(cc(C)c3c(C)c(C)oc32)oc1=O)C(=O)O	nt	-2	-4	0	nt	-1
Nc1nc2ccccc2cc1C(=O)NCCCCc1ccccc1	nt	nt	2	nt	nt	8
COc1ccc(/C=C(\C#N)C(=O)N2CCOCC2)cc1Br	-3	-4	1	1	1	-2
CC(C)(O)C#Cc1ccccc1C(=O)NC(CC(N)=O)C(=O)O (stereo not given)	-4	6	3	18*	-3	-1
Cc1ccc(NC(=O)c2ccc(Cl)c(N3C(=O)CCC3=O)c2)cc1	1	-4	55*	4	6	-1
CCOC(=O)C1(CC2CC2)CCN(Cc2cnc(N(C)C)s2)CC1	-2	2	0	17*	3	-3
Cc1cc(N)ccc1N1CCCC1	-4	90*	12	15	2	16
CC(Sc1ncc(C#N)c(N)n1)C(=O)Nc1ccccc1 (stereo not given)	2	8	0	-1	4	54*
O=c1c2c([N+](=O)[O-])cc([N+](=O)[O-])cc2sn1-c1ccc(Br)cc1	-5	13	-5	-53	96*	-6
O=C(CSc1ccccn1)Nc1ccc2c(c1)C(=O)c1ccccc1C2=O	0	-13	-16	4	0	0
COC(=O)c1cc(S(=O)(=O)N2c3ccccc3CC2C)cn1C (stereo not given)	0	-1	2	1	2	38*
Cc1ccc(C2=NOC(C)(c3nnc(-c4ccc(Cl)cc4)o3)C2)cc1 (stereo not given)	0	-1	36*	1	4	1
COc1ccc(NC(=O)c2cc([N+](=O)[O-])ccc2O)cc1	1	-2	11	22*	3	-4
COC(=O)C[C@H]1C=C[C@@H](NC(=O)Nc2c(C)noc2C)[C@@H](CO)O1	nt	nt	0	nt	nt	1
Cc1cc(NC(=O)/C(C#N)=C\c2ccc(-c3ccc(SC(F)F)cc3)o2)n(-c2ccccc2)n1	nt	nt	163	5	nt	81*
COc1cccc(NC(=O)COc2nc3ccccc3nc2C)c1	16	21	4	-2	0	-1
O=C(N/N=C/c1c(O)ccc2ccccc12)C(=O)N1CCCC1	nt	13	7	nt	nt	4
CC(=O)c1c(C)oc2ccc(NS(=O)(=O)c3ccc(C)cc3)cc12	1	1	-4	2	0	1
COC(=O)Cc1c(O)ccn(CCc2c[nH]c3ccccc23)c1=O	-1	-5	5	2	3	74*
Cn1nnnc1SCc1ccc(Cl)cc1	-1	0	2	-5	5	2
COc1ccc(NS(=O)(=O)c2cccc(C(=O)NCc3ccco3)c2)cc1	0	0	-3	0	-2	4
SMILES	TPT1 inh	Rpn11 inh	HNF4A DNA FP	IDE act	IDE inh	CSN deneddyl inh
C[C@H](CO)N1C[C@H](C)[C@H](CN(C)C)Oc2ccc(NS(=O)(=O)c3ccc(F)cc3)cc2CC1=O	nt	0	2	4	0	0
O=C(O)C1Nc2c(C(=O)N3CCOCC3)cccc2C2C=CCC12 (stereo not given)	-14	-11	-31	1	-1	35*
O=C(c1cc([N+](=O)[O-])ccc1N1CCOCC1)N1CCN(c2ccc([N+](=O)[O-])cc2)CC1	-2	-10	-1	30*	-15	-3
CC1CC(=O)N(c2ccc(NCc3ccc(Cl)cc3)c([N+](=O)[O-])c2)C1=O (stereo not given)	1	nt	-3	6	2	39*
O=C(/C=C/Nc1ccc(S(=O)(=O)Nc2ncccn2)cc1)c1ccc(Cl)c(Cl)c1	4	54*	5	0	9	12
COc1cccc(C(=O)N2CCN(C(=O)C3COc4ccccc4O3)CC2)c1 (stereo not given)	-6	-6	-2	-8	6	-4
COc1ccc(C(=O)NCC(=O)OCc2c(Cl)cccc2Cl)cc1OC	nt	1	-5	0	nt	-1
COc1cc(/C=C2\SC(=S)N(c3cccnc3)C2=O)ccc1O	23	nt	0	-90	45*	149
COc1cc(C2Nc3cccc4cccc(c34)N2)ccc1OC(C)=O	1	-24	1	2	2	3
O=C(COc1ccccc1[N+](=O)[O-])Nc1ccc(NC(=O)c2cc3ccccc3o2)cc1	2	7	-1	5	5	17
CCC(/C=C1\Oc2ccc(OC)cc2N1C)=C\c1sc2ccccc2[n+]1CCCS(=O)(=O)[O-]	nt	nt	170	-10	nt	73*
COC(=O)C1C2CC3c4[nH]c5cc(OC)ccc5c4CCN3CC2CC(OC(=O)CC(C)=O)C1OC (stereo not given)	nt	nt	49*	-4	nt	11
CCOC(=O)[C@]12CCC=C1N(Cc1ccco1)C(=O)[C@H](CC(=O)NCC13CC4CC(CC(C4)C1)C3)C2	nt	nt	2	nt	nt	5
Cn1ncc2c(=S)[nH]c(=S)[nH]c21	nt	nt	1	nt	nt	1
COc1cc(C(=O)N/N=C/c2sc(=O)n(-c3ccccc3)c2Cl)cc(OC)c1OC	8	22	11	-2	4	2
Cc1cc(C)c2sc(N(CCCN(C)C)C(=O)COc3ccc(Cl)cc3)nc2c1	-4	-6	6	27*	3	-1
O=C(Oc1ccccc1)c1ccc(-n2cnnn2)cc1	5	-2	1	1	-3	0
COc1ccc(Nc2nc(Cl)c(C=O)s2)cc1	11	nt	88*	-2	4	41*
CCn1c2ccccc2c2cc(NC(=O)COC(=O)c3ccc(NC(=O)CC#N)cc3)ccc21	3	11	-9	-2	-2	43*
COC(=O)[C@@]1(Cc2ccc(F)cc2)[C@H]2c3cc(C(=O)N(C)C)n(Cc4cc(C)n(C)n4)c3C[C@H]2CN1C(=O)c1ccccc1	nt	nt	-1	nt	nt	102*
S=c1[nH]nc(-c2ccc3ccccc3n2)o1	3	-4	1	1	3	113*
CCN(CC)C(=O)C(c1ccccc1)S(=O)(=O)N1CCOCC1 (stereo not given)	nt	-7	1	nt	nt	2
